Most compounds without a hit are left out; they make up all but 1.1% or so of the library.
GSK3A inh: blocks human GSK-3 alpha kinase; P49840; ADP-Glo luminescence, 60 min; 320,000 compounds, 0.1% hits; inhibition, % at 10 µM;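 active = more than half of replicates show inhibition above 20%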;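 note: GST-tagged GSK-3 alpha with peptide substrate and 25 µM ATP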
SR-BI uptake up: activators of SR-BI mediated HDL lipid uptake | CHO ldlA[mSR-BI] cells, DiI-HDL uptake fluorescence, 3 h; 100 = double the neutral-control signal | activation, % at 12.5 µM | 320,000 compounds, 0.096% hits;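 active = mean replicate activation of at least 60% and every replicate at or above 60%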
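material = CHO ldlA[mSR-BI] cells | medium = Ham's F12 with 0.5% BSA, HEPES 25 mM, pH 7.4 | reagent = fluorescent DiI-HDL, 10 µg/mL final | compound dosing = single-point compound dose | incubation = 3 h, 37 °C | measured by = bottom-read fluorescence, 550/595 nm | measure = HDL uptake via cellular fluorescence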
CDK5 inh: blocks human CDK5/p35 kinase activity | Recombinant CDK5/p35, ADP-Glo luminescence, 60 min | 330,000 compounds, 0.01% hits | AID 488839 | Q00535+Q15078 | inhibition, % at 10 µM;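 active = highest replicate inhibition of at least 50% and at least 75% of replicates reaching 50%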
GSK3beta inhib: blocks human GSK3beta kinase activity; activity score (negative = inhibition), % at 10 µM; 300,000 compounds, 0.038% hits; GST-GSK3beta kinase, ADP-Glo luminescence, 60 min; hits give low values;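 active = more than half of replicate wells score below -50%, meaning over 50% inhibition versus plate controls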
Target sequence (P49841 whole entry, looked up): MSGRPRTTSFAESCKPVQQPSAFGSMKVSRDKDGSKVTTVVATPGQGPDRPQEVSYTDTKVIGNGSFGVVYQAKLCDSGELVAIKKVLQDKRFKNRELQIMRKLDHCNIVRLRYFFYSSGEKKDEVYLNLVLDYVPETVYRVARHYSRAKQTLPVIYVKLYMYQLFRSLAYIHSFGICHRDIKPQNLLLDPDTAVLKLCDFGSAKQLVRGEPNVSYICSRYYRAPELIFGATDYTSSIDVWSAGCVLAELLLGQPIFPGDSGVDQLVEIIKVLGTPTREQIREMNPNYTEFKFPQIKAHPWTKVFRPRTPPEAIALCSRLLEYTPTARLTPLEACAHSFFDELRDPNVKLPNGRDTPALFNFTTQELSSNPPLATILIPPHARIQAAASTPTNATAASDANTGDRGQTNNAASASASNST
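Test system – GST-tagged human GSK3beta kinase, cell-free · Incubation – 60 min enzyme reaction, room temperature · Signal – ADP-Glo luminescence · Also added – peptide substrate and ATP at 25 µM · Controls – DMSO neutral wells and GW8510 at 20 µM as positive · Buffer or medium – Tris/MgCl2 kinase buffer · Measure – Luminescence-derived activity versus plate DMSO and GW8510 wells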
SR-BI DiI inh: inhibitors of mouse SR-BI mediated HDL lipid uptake. ldlA[mSR-BI] CHO cells, DiI-HDL uptake fluorescence, 3 h. 320,000 compounds, 0.96% hits. Q61009. inhibition, % at 12.5 µM;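 active = mean replicate inhibition of at least 70% and a set share of replicates each scoring 70 or more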
Numbers stand for hits; . = inactive; / = no result shown.

SMILES | GSK3A inh | SR-BI uptake up | CDK5 inh | GSK3beta inhib | SR-BI DiI inh
COc1cccc(C(=O)Nc2ccc3nc(N4CCOCC4)cc(C)c3c2)c1 | . | . | . | . | 79
Cc1ccc(NS(=O)(=O)c2cc(NC(=O)c3cc4c(s3)CCCC4)ccc2C)c(C)c1 | . | . | . | . | 82.8
CCOc1cccc(/C=N/NC(=O)c2cc(-c3cccn3C)n[nH]2)c1O | . | . | . | . | 104
Cc1ccc(C)c(OCC(O)CN2CCC(CN3C(=O)c4cccc5cccc(c45)C3=O)CC2)c1 (configuration not stated) | . | . | . | . | .
COc1ccc(/C(C)=N\Nc2nc(-c3ccccc3)cc(=O)[nH]2)cc1 | . | . | . | . | 73
O=C(O)c1ccc2ccc3ccccc3c2c1 | . | / | / | . | /
CCCCSc1nnc(-c2ccccc2)c2ccccc12 | . | . | . | . | 74
CN(CC(=O)NCC1CCCCC1)CC(=O)Nc1ccccc1Br | . | . | . | / | .
Cc1ccc(C(=O)O/N=C(\N)c2ccccn2)c(C)c1 | . | . | 51 | . | .
CCOc1ccccc1NC(=O)c1sc2ncn(CC(=O)N3CCOCC3)c(=O)c2c1C | . | . | . | . | 71
Cc1c(-c2ccccc2)nc2ccccc2c1C(=O)Oc1ccc([N+](=O)[O-])cc1 | . | . | . | . | 88
CCCCCCn1nc(C(=O)N(CCCC)c2c(N)n(CCC)c(=O)[nH]c2=O)c2ccccc2c1=O | . | . | . | / | .
COc1cc(C(=O)N2CCN(CC(O)COc3ccccc3)CC2)cc(OC)c1OC (configuration not stated) | . | . | . | . | .
Oc1ccccc1/C=N/Nc1nc2ccccc2o1 | . | . | . | . | 93
O=C(CN1CCN(C(=O)CNC(=O)c2ccc3c(c2)OCO3)CC1)Nc1ccc(F)cc1 | . | . | . | / | .
Cc1nc(NC(=O)/C=C/c2ccccc2)sc1C(=O)Nc1ccccc1 | . | . | . | . | 76
Cc1ccc(O)c(NC(=O)c2ccc3c(c2)C(=O)N(Cc2ccco2)C3=O)c1 | . | . | . | . | .
Cn1nnnc1SCCNC(=O)C1CCC(=O)N(Cc2ccccc2F)C1 (configuration not stated) | . | 72 | . | . | .
CCC(C)c1ccccc1NC(=O)c1cc2cccc([N+](=O)[O-])c2[nH]1 (configuration not stated) | . | / | / | . | /
Cc1ccc(C(=O)Nc2ccc(N3CCN(C)CC3)cc2)c(Cl)c1 | . | . | . | . | .
Cc1nn2c(NC(C)C)c3c(nc2c1-c1ccccc1)CCC3 | . | 104 | . | . | .
Cc1cc(Oc2ccc(=O)n(C)n2)nc(Oc2ccc(=O)n(C)n2)n1 | . | 82 | . | . | .
COc1ccc(C(=O)Nc2ccc(N3CCOCC3)cc2)cc1S(=O)(=O)N1CCCC1 | / | . | . | / | .
CC1(C)NC(=O)N(CC(=O)OCC(=O)c2ccc(F)cc2)C1=O | . | 152 | . | . | .
CC1(C)CC(NC(=O)c2ccc(Cl)c(S(=O)(=O)N(Cc3ccccc3)c3ccccc3)c2)CC(C)(C)N1 | . | 97 | . | . | .
SMILES | GSK3A inh | SR-BI uptake up | CDK5 inh | GSK3beta inhib | SR-BI DiI inh
Cc1ccccc1NC(=O)CCc1c(C)nn(-c2ccc(N3CCCCC3)nn2)c1C | . | . | . | . | 82
CCc1nnc2sc(-c3ccc(NC(=O)CSc4ccc(Cl)cc4)cc3)nn12 | . | / | . | . | 77
COc1cccc(NC(=O)c2ccnc(N3CCC(C(=O)NCc4cc(OC)ccc4OC)CC3)c2)c1 | . | . | . | . | 79
Cc1ccc(NC(=O)c2ccccc2OCC(=O)c2ccccc2)cc1 | . | . | . | . | 78
CCn1c2ccccc2c2nnc(SCC(=O)Nc3c(C)n(C)n(-c4ccccc4)c3=O)nc21 | . | . | . | . | .
COc1ccc(C(=O)Nc2nc3c(s2)Cc2cc(OC)ccc2-3)cc1 | . | . | . | . | 87
COc1ccc(Cl)cc1N(CC(=O)Nc1ccccc1C(=O)N1CCOCC1)S(C)(=O)=O | . | . | . | . | .
COc1cc2c(ccc3cc(OC)c(OC)c(O)c32)cc1O | . | . | 81 | . | .
COc1ccc(CCNC(=O)c2ccc(=O)[nH]c2)cc1OC | . | / | . | . | /
O=S(=O)(c1ccccc1)C1(C2CC(c3ccccc3)=NO2)CC(O)C1 (configuration not stated) | . | . | . | . | .
Cc1ccc(C(=O)N2CCN(c3ccc(NC(=O)c4cccnc4)cc3)CC2)cc1 | . | . | . | . | .
CCOc1ccc(/C=N/NC(=O)Cc2csc(Nc3cccc(C(F)(F)F)c3)n2)c(OCC)c1 | / | . | . | . | 81.1
COc1cccc(NC(=O)Cc2csc(NC(=O)Nc3ccccc3OC)n2)c1 | . | . | . | . | .
CCOC(=O)c1sc(=NC(=O)c2cc(OC)c(OC)c(OC)c2)n(C)c1C | . | . | . | . | 74
CCOc1ccc(C(F)(F)F)cc1NC(=O)c1ccc(OC)c([N+](=O)[O-])c1 | . | . | . | . | 80
CC1CC(C)(C)CC2(C1)NC(=O)N(CC(=O)Nc1ccc(N3CCCCC3)cc1)C2=O (configuration not stated) | . | / | . | . | 73
CC1(C)Cc2c(sc3c2C2=NCCN2C=N3)CS1 | 54.1 | . | . | . | .
CCCCc1ccc(N=N/C(C(=O)Nc2ccccc2OC)=C(/C)O)cc1 | . | . | . | . | .
O=C(CSc1nnc(-c2cccs2)o1)Nc1cccc(S(=O)(=O)N2CCCCC2)c1 | . | . | . | . | .
C=CCn1c(SCN2C(=O)c3ccccc3C2=O)nc2ccc(Cl)cc2c1=O | . | . | . | . | .
O=C(Nc1nc2ccccc2[nH]1)c1cccc([N+](=O)[O-])c1 | . | . | . | . | .
Cc1cc(/C=C2\C(=N)N3N=CSC3=NC2=O)c(C)n1Cc1ccccc1 | . | . | . | . | .
CCC1CCc2c(sc(NC(=O)C3c4ccccc4Oc4ccccc43)c2C(N)=O)C1 (configuration not stated) | . | . | . | . | .
CCc1ccc(NC(=O)CSc2nc3n[nH]c(C)c3c(=N)n2-c2cccc(OC)c2)cc1 | . | 123 | . | . | .
COc1ccc2c(C#CCCO)c(-c3ccc(S(C)(=O)=O)cc3)sc2c1 | . | . | . | / | 83
C/C(=N\NC(=O)c1ccccc1)c1c(C)[nH]n(-c2ccccc2)c1=O | . | . | . | . | 125.6
CC(=O)Nc1ccc(NC(=O)c2cc(=O)c3cc(C)c(C)cc3o2)cc1 | . | . | . | . | 72

Screening results from PubChem BioAssay.
